Our source for the Activity values is ChEMBL document CHEMBL1149554, “Dual bioactivity of resveratrol fatty alcohols: differentiation of neural stem cells and modulation of neuroinflammation” (2007).

Experiment [1] concerns Neuron. Kind of experiment: Neuronal differentiation activity assessed as increase in number of neurons at 0.1 uM in relative to 5 uM retinoic acid.
In experiment [2] the test system is Neuron. Kind of experiment: Neuronal differentiation activity assessed as increase in number of neurons at 0.1 uM in relative to control. The format is functional, Homo sapiens. Put shortly: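 Neurospheres (undifferentiated aggregates containing 5–10% neural stem cells, raised with EGF and bFGF) were treated with compound and scored for differentiation into neurons. The % of neurons was compared with ethanol vehicle control, or divided by the % of neurons obtained with retinoic acid treatment. Neuron morphology was also rated qualitatively. Each compound was tested in at least three independent experiments.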

Experiment [3] in a line: Inhibition of LPS-stimulated TNFalpha production in mouse MMGT12 cells after 24 hrs by ELISA. The format is functional. Further details: scale not given: the % may be the effect or the level left. Put shortly:
(§1)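 Mouse MMGT-12 microglial cells stimulated with LPS in the presence or absence of test compound at several concentrations. Supernatants were collected, and accumulated NO was measured at 48 h by the Griess method and secreted TNF-α at 24 h by ELISA. Data are expressed as % of the LPS-only control, as mean ± SEM of three independent experiments.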
In general terms: An ELISA detects its analyte on a solid surface through an enzyme-linked reagent.

Experiment [4] can be described thus: Inhibition of LPS-stimulated nitric oxide production in mouse MMGT12 cells after 48 hrs. Further details: scale not given: the % may be the effect or the level left. In kind it is functional. Put shortly:
as §1

For `CCCCCCCCCCCCc1c(O)cc(/C=C/c2ccc(O)cc2)cc1O`, the Activity was found to be 0.52 in the experiment with Neuron [1] and 106% in the experiment on Neuron [2].

On to `COc1ccc(/C=C/c2cc(OC)c(CCCCCCCCCCCCCCO)c(OC)c2)cc1`, for which the Activity with Neuron [2] came to 135%. Same read-out and setting: then `CC1=C(/C=C/C(C)=C/C=C/C(C)=C/C(=O)O)C(C)(C)CCC1` [TRETINOIN], with 203%; and `COc1ccc(/C=C/c2cc(OC)c(CCCCCCCCCCO)c(OC)c2)cc1`, with 147%. Turning to `Oc1ccc(/C=C/c2cc(O)cc(O)c2)cc1` [RESVERATROL], the Activity in the experiment with Neuron [1] came out at 0.52; in the experiment on Neuron [2], 105%. With `OCCCCCCCCCCCCc1c(O)cc(/C=C/c2ccc(O)cc2)cc1O`, the Activity in experiment [3] is 30%; in experiment [4] it was 50%; with Neuron [2] it was 263%. With `COc1ccc(/C=C/c2cc(OC)c(CCCCCCCCCCCCO)c(OC)c2)cc1`, the Activity in the experiment with Neuron [2] turned out to be 188%. The same measure, in the same setting: for `OCCCCCCCCCCCCCCc1c(O)cc(/C=C/c2ccc(O)cc2)cc1O` the value was 160%. For the molecule `COc1ccc(/C=C/c2cc(OC)c(CCCCCCCCCCCCCCCCO)c(OC)c2)cc1`, the Activity with Neuron [1] turned out to be 0.53; in the experiment with Neuron [2] it was 107%. On the same counts, the results for `OCCCCCCCCCCc1c(O)cc(/C=C/c2ccc(O)cc2)cc1O` are 0.53 and 108%.
